Legend:
[1] = biological target: T1, 5-hydroxytryptamine receptor 1A (Homo sapiens, UniProt P08908); assay: Displacement of [3H]8-OH-DPAT from 5HT1AR (unknown origin) by competition binding assay
T1 sequence (P08908 whole entry): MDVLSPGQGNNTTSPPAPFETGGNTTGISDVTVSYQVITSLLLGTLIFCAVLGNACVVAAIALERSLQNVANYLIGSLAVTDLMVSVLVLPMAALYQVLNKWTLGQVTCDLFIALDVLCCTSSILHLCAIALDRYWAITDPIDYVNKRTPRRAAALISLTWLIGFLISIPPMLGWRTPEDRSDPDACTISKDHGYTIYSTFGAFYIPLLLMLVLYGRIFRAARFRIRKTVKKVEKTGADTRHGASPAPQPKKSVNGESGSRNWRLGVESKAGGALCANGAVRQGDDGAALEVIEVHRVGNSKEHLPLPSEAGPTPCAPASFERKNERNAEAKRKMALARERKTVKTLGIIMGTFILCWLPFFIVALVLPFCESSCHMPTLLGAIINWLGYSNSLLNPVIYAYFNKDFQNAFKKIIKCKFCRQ

[2] = biological target: T2, Adrenergic receptor alpha-1 (Homo sapiens, UniProt P35348+P25100+P35368); assay: Displacement of [3H]-7-methoxyprazosin from alpha1 adrenergic receptor (unknown origin) by competition binding assay
T2 sequence (P35348 whole entry): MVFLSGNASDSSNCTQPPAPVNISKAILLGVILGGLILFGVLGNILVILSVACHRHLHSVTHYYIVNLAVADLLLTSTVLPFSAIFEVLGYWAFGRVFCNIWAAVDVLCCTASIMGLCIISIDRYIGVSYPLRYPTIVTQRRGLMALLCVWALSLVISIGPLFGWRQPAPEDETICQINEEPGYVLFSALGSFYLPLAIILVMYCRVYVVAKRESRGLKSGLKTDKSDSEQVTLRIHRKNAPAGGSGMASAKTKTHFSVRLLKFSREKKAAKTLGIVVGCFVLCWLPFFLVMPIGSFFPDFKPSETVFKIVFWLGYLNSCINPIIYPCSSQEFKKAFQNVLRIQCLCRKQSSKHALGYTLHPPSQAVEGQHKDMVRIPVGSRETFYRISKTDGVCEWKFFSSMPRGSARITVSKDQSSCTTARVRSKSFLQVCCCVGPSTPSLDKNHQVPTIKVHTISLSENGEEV
T2 sequence (P25100 whole entry): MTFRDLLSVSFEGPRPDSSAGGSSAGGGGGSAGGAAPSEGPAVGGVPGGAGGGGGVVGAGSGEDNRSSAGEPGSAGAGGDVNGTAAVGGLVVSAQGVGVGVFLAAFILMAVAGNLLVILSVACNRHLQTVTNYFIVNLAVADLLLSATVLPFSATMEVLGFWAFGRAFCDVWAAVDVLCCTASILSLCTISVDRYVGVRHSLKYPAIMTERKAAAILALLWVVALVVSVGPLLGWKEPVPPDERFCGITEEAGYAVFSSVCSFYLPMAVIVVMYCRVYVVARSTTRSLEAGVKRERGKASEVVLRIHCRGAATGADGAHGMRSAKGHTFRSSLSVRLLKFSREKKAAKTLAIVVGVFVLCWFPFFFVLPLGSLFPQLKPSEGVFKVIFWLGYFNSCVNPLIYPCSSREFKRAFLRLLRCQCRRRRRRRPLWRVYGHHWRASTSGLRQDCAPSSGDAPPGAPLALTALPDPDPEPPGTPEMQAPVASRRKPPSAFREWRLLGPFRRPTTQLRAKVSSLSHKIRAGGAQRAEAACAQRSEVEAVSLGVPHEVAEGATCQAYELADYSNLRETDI
T2 sequence (P35368 whole entry): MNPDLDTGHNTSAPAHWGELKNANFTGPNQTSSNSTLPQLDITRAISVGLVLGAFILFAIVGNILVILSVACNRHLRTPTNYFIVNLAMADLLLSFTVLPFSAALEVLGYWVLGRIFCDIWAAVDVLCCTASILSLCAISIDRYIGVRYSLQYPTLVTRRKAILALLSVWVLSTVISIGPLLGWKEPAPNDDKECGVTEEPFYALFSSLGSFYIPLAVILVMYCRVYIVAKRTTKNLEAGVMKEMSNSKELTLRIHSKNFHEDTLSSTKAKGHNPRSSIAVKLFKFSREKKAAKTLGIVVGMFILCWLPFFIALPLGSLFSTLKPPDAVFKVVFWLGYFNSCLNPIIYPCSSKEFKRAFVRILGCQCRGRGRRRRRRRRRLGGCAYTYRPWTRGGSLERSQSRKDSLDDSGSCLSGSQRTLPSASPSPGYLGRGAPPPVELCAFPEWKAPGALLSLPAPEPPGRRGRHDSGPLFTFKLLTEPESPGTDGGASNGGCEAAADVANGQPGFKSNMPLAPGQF
Summary of the method: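 Competition binding against [3H]-7-methoxyprazosin, with phentolamine as the reference compound.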

[3] = biological target: T3, 5-hydroxytryptamine receptor 1A (Homo sapiens) (UniProt P08908); assay: Agonist activity at human 5HT1AR expressed in CHO cells assessed as increase in [35S]GTPgammaS binding by liquid scintillation spectrometry relative to untreated control; format: functional, cell-based; conditions: in the assay text read “relative to 5-HT” for “relative to untreated control”
T3 sequence (whole entry): T1 sequence (P08908 whole entry)
Summary of the method: (§1)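 CHO-h5-HT1A cell membranes (30 μg) preincubated 5 min at room temperature with set concentrations of ligand in 20 mM HEPES pH 7.4, 3 mM MgCl2, 100 mM NaCl, 3 μM GDP. [35S]GTPγS (0.1 nM) then added, 60 min at room temperature. Stopped by rapid filtration through GF/B filters with three ice-cold 20 mM HEPES pH 7.4 washes. Bound radioactivity counted by liquid scintillation.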

[4] = biological target: T3, 5-hydroxytryptamine receptor 1A (Homo sapiens); assay: (§2) Agonist activity at human 5HT1AR expressed in CHO cells assessed as increase in [35S]GTPgammaS binding by liquid scintillation spectrometry; format: functional, cell-based; summary of the method: as §1
[5] = biological target: T1, 5-hydroxytryptamine receptor 1A; assay: as §2; format: functional, cell-based; summary of the method: as §1
Homo sapiens = species: Homo sapiens; assay: Selectivity index, ratio of Ki for alpha1 adrenergic receptor (unknown origin) to Ki for 5HT1AR (unknown origin)

Row | SMILES | Ki [1] [nM] | Ki [2] [nM] | Emax [3] [%] | Activity [4] | EC50 [5] [nM] | Ratio Ki (Homo sapiens)
1 | COc1ccc2cccc(N3CCN(CCCCCn4ncc(=O)n(C)c4=O)CC3)c2c1 | 240 | > 10000 | – | – | – | –
2 | CCOc1ccc2cccc(N3CCN(CCCCn4ncc(=O)n(C)c4=O)CC3)c2c1 | 2.1 | 48 | – | – | – | –
3 | Cn1c(=O)cnn(CCCCN2CCN(c3cccc(F)n3)CC2)c1=O | 0.2 | > 10000 | 95 | Dose-dependent effect | 0.2 | –
4 | Cn1c(=O)cnn(CCCCN2CCN(c3ccccn3)CC2)c1=O | 1.1 | 262 | 85 | Dose-dependent effect | 0.08 | –
5 | Cn1c(=O)cnn(CCCCN2CCN(c3ccccc3)CC2)c1=O | 2.5 | 64 | 93 | Dose-dependent effect | 0.3 | 25
6 | Cn1c(=O)cnn(CCCN2CCN(c3ccccc3)CC2)c1=O | 350 | > 10000 | – | – | – | –
7 | COc1ccccc1N1CCN(CCCCn2ncc(=O)n(C)c2=O)CC1 | – | 6.75 | – | Dose-dependent effect | – | 45
8 | Cn1c(=O)cnn(CCCCN2CCN(c3ccc(F)cn3)CC2)c1=O | 68 | > 10000 | – | – | – | –
9 | COc1ccccc1N1CCN(CCn2ncc(=O)n(C)c2=O)CC1 | 240 | > 10000 | – | – | – | –
10 | COc1ccc2cccc(N3CCN(CCCn4ncc(=O)n(C)c4=O)CC3)c2c1 | 175 | > 10000 | – | – | – | –
11 | CSc1ccccc1N1CCN(CCCCn2ncc(=O)n(C)c2=O)CC1 | 0.46 | 1.8 | – | – | – | –
12 | Cn1c(=O)cnn(CCCCN2CCN(c3ccccc3C#N)CC2)c1=O | 0.835 | 7.3 | – | – | – | –
13 | Cn1c(=O)cnn(CCCCN2CCN(c3ccccc3O)CC2)c1=O | 1.7 | > 10000 | – | – | – | > 10000
14 | COc1ccccc1N1CCN(CCCn2ncc(=O)n(C)c2=O)CC1 | 180 | > 10000 | – | – | – | –
15 | Cn1c(=O)cnn(CCCCN2CCN(c3c(F)cccc3C#N)CC2)c1=O | 4.8 | > 10000 | – | – | – | –
16 | Cn1c(=O)cnn(CCCCN2CCN(c3ccccc3S)CC2)c1=O | 8 | > 10000 | – | – | – | –
17 | CN(C)c1ccccc1N1CCN(CCCCn2ncc(=O)n(C)c2=O)CC1 | 180 | 350 | – | – | – | –

Row | SMILES | Ki [1] [nM] | Ki [2] [nM] | Emax [3] [%] | Activity [4] | EC50 [5] [nM] | Ratio Ki (Homo sapiens)
18 | COc1ccc(N2CCN(CCCCn3ncc(=O)n(C)c3=O)CC2)c(OC)c1 | 190 | > 10000 | – | – | – | –
19 | Cn1c(=O)cnn(CCCCN2CCN(c3ccccc3OCCCF)CC2)c1=O | 0.8 | 280 | – | – | – | 42
20 | Cn1c(=O)cnn(CCCCN2CCN(c3cccc(O)c3)CC2)c1=O | 2.8 | > 10000 | – | – | – | –
21 | CNc1ccccc1N1CCN(CCCCn2ncc(=O)n(C)c2=O)CC1 | 220 | 450 | – | – | – | –
22 | Cn1c(=O)cnn(CCCCN2CCN(c3cccc(Br)n3)CC2)c1=O | 1.4 | > 10000 | – | – | – | –
23 | COc1ccc(N2CCN(CCCCn3ncc(=O)n(C)c3=O)CC2)cc1 | 414 | > 10000 | – | – | – | –
24 | Cn1c(=O)cnn(CCCCN2CCN(c3ncccc3F)CC2)c1=O | 1.2 | > 10000 | 80 | Dose-dependent effect | 0.8 | –
25 | COc1ccccc1N1CCN(CCCCCn2ncc(=O)n(C)c2=O)CC1 | 150 | > 10000 | – | – | – | –
26 | Cn1c(=O)cnn(CCCCN2CCN(c3ccccc3F)CC2)c1=O | 1.89 | 9.73 | – | – | – | –
27 | CCOc1ccccc1N1CCN(CCCCn2ncc(=O)n(C)c2=O)CC1 | 0.66 | 1.8 | – | – | – | –
28 | Cn1c(=O)cnn(CCCN2CCN(c3ccccc3F)CC2)c1=O | 250 | > 10000 | – | – | – | –
29 | Cn1c(=O)cnn(CCCCN2CCN(c3ccc(I)cc3)CC2)c1=O | 58.8 | 103 | – | – | – | –
30 | COc1ccc(N2CCN(CCCCn3ncc(=O)n(C)c3=O)CC2)c(C#N)c1 | 215 | 380 | – | – | – | –
31 | Cn1c(=O)cnn(CCCCN2CCN(c3ncccn3)CC2)c1=O [EPTAPIRONE] | 175 | > 10000 | – | – | – | –
32 | Cn1c(=O)cnn(CCCCN2CCN(c3cccc4ccc(O)cc34)CC2)c1=O | 0.44 | 24.5 | – | – | – | –
33 | Cn1c(=O)cnn(CCCCN2CCN(c3c(Br)cccc3C#N)CC2)c1=O | 28 | 450 | – | – | – | –
